Converted amounts (≈) assume the structure as drawn.

Experiment [1] has as its system MCF7. Briefly: Antiproliferative activity against human MCF7 cells after 48 hrs by MTT assay. It counts as functional, cell-based. To be noted: MCF7, 48 h. In outline: (§1)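 Cells diluted to 2 × 10⁴ cells/mL in complete medium, seeded in 96-well plates and incubated 24 h at 37 °C, 5% CO₂ before compound addition at preset concentrations; colchicine and CA-4 as positive references. After 48 h exposure, MTT added; 4 h later 10% SDS-5% isobutyl alcohol-0.01 M HCl extraction solution added, overnight at 37 °C, absorbance read at 570 nm.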

The nature of experiment [2]: Antiproliferative activity against mouse B16F10 cells after 48 hrs by MTT assay. The note with it: B16-F10, 48 h. It counts as functional, cell-based. Summed up: as §1
(Formazan colour is commonly taken as a measure of viable cells.)

Experiment [3] has as its target Tubulin (Bos taurus, UniProt Q6B856+Q862L2+Q862F3). Nature of the experiment: Inhibition of bovine brain tubulin polymerization after 20 mins by turbidimetric method.
The subject of experiment [4] is A549. Nature of the experiment: Antiproliferative activity against human A549 cells after 48 hrs by MTT assay. It counts as functional, cell-based. To be noted: A549, 48 h. Summed up:
as §1

Experiment [5] has as its system MCF7. Briefly: Cell cycle arrest in human MCF7 cells assessed as accumulation at G0/G1 phase at 1 ug/ml after 24 hrs by flow cytometry (reference value: 62.34 %). Format: functional. A general note: A flow cytometer gives signals particle by particle.
The test system of experiment [6] is MCF7. Briefly: Cell cycle arrest in human MCF7 cells assessed as accumulation at S phase at 1 ug/ml after 24 hrs by flow cytometry (reference value: 13.05 %). It counts as functional.
In experiment [7] the test system is MCF7. Briefly: Cell cycle arrest in human MCF7 cells assessed as accumulation at G2/M phase at 1 ug/ml after 24 hrs by flow cytometry (reference value: 24.61 %). Format: functional.
Experiment [8] relates to MCF7. Nature of the experiment: Cell cycle arrest in human MCF7 cells after 24 hrs by flow cytometry. Format: functional, cell-based.
Experiment [9] concerns MCF7. Nature of the experiment: Cell cycle arrest in human MCF7 cells assessed as accumulation at G0/G1 phase at 2 ug/ml after 24 hrs by flow cytometry (reference value: 62.34 %). Format: functional.
Experiment [10] has as its system MCF7. Nature of the experiment: Cell cycle arrest in human MCF7 cells assessed as accumulation at G2/M phase at 2 ug/ml after 24 hrs by flow cytometry (reference value: 24.61 %). Format: functional.
For experiment [11], the system named is MCF7. Briefly: Cell cycle arrest in human MCF7 cells assessed as accumulation at S phase at 2 ug/ml after 24 hrs by flow cytometry (reference value: 13.05 %). Format: functional.

One may read the IC50 as the concentration at which inhibition is half-maximal. Read a high IC50 as weaker potency. For `O=C(/C=C/c1ccc(O)c(O)c1)N1CCN(c2cccc(C(F)(F)F)c2)CC1`, the IC50 in [1] turned out to be 1.24 µg/mL (≈ 3.16 µM); in experiment [2], 2.01 µg/mL (≈ 5.12 µM); in experiment [3] it was 5.89 µM; in experiment [4], 1.74 µg/mL (≈ 4.43 µM).
On the same counts, the results for `O=C(/C=C/c1ccc(O)c(O)c1)N1CCN(c2ccccn2)CC1` are 1.82 µg/mL (≈ 5.59 µM), 3.01 µg/mL (≈ 9.25 µM), 11.61 µM and 2.32 µg/mL (≈ 7.13 µM).
In the same order, the values of `O=C(/C=C/c1ccc(O)c(O)c1)N1CCN(Cc2ccccc2)CC1` are 1.48 µg/mL (≈ 4.37 µM), 3.12 µg/mL (≈ 9.22 µM), 9.28 µM and 2.98 µg/mL (≈ 8.81 µM).
Take `O=C(/C=C/c1ccc(O)c(O)c1)N1CCN(c2cccc(Cl)c2)CC1`: the IC50 in [1] was 1.34 µg/mL (≈ 3.73 µM); in experiment [2], 1.71 µg/mL (≈ 4.77 µM); in experiment [3], 5.28 µM; in experiment [4], 1.29 µg/mL (≈ 3.6 µM).
Regarding `COc1ccccc1N1CCN(C(=O)/C=C/c2ccc(O)c(O)c2)CC1`, the concentration for half-maximal inhibition (IC50) in [1] came to 0.54 µg/mL (≈ 1.52 µM); in experiment [2], 1.23 µg/mL (≈ 3.47 µM); in experiment [3] it was 1.72 µM; in [4], 0.98 µg/mL (≈ 2.77 µM).
In the same order, the values of `Cc1ccc(N2CCN(C(=O)/C=C/c3ccc(O)c(O)c3)CC2)c(C)c1` are 0.78 µg/mL (≈ 2.21 µM), 1.43 µg/mL (≈ 4.06 µM), 2.98 µM and 1.02 µg/mL (≈ 2.89 µM).
On the same counts, the results for `O=C(/C=C/c1ccc(O)c(O)c1)N1CCN(c2ccc(F)cc2)CC1` are 1.44 µg/mL (≈ 4.21 µM), 1.68 µg/mL (≈ 4.91 µM), 7.39 µM and 1.25 µg/mL (≈ 3.65 µM).
In the case of `O=C(/C=C/c1ccc(O)c(O)c1)N1CCN(C(c2ccccc2)c2ccc(Cl)cc2)CC1` (configuration not stated), the IC50 in experiment [1] stood at 0.48 µg/mL (≈ 1.07 µM); in experiment [2], 0.68 µg/mL (≈ 1.51 µM); in experiment [3] it was 1.56 µM; in experiment [4] it was 0.8 µg/mL (≈ 1.78 µM).
`CCN1CCN(C(=O)/C=C/c2ccc(O)c(O)c2)CC1`: the IC50 was found to be 2.06 µg/mL (≈ 7.45 µM) in experiment [1], 6.44 µg/mL (≈ 23.3 µM) in [2], 12.78 µM in [3] and 6.54 µg/mL (≈ 23.7 µM) in experiment [4].
In the case of `O=C(/C=C/c1ccc(O)c(O)c1)N1CCN(c2ccccc2Cl)CC1`, the IC50 in [1] stood at 1.36 µg/mL (≈ 3.79 µM); in experiment [2] it was 1.82 µg/mL (≈ 5.07 µM); in experiment [3], 5.46 µM; in experiment [4], 1.44 µg/mL (≈ 4.01 µM).
Turning to `COc1cccc(N2CCN(C(=O)/C=C/c3ccc(O)c(O)c3)CC2)c1`, the IC50 was 0.92 µg/mL (≈ 2.6 µM) in [1], 1.46 µg/mL (≈ 4.12 µM) in experiment [2], 3.08 µM in experiment [3] and 1.27 µg/mL (≈ 3.58 µM) in [4].
For the compound `O=C(/C=C/c1ccc(O)c(O)c1)N1CCN(c2ccccc2)CC1`, the IC50 in experiment [1] is 1.03 µg/mL (≈ 3.18 µM); in experiment [2], 1.78 µg/mL (≈ 5.49 µM); in experiment [3], 3.14 µM; in experiment [4], 1.32 µg/mL (≈ 4.07 µM).
On to `O=C(/C=C/c1ccc(O)c(O)c1)N1CCN(c2ccc([N+](=O)[O-])cc2)CC1`, for which the IC50 in experiment [1] turned out to be 1.14 µg/mL (≈ 3.09 µM); in [2], 1.79 µg/mL (≈ 4.85 µM); in experiment [3] it was 4.86 µM; in experiment [4] it was 1.56 µg/mL (≈ 4.22 µM).
As for `COc1ccc(N2CCN(C(=O)/C=C/c3ccc(O)c(O)c3)CC2)cc1`, the IC50 is 0.52 µg/mL (≈ 1.47 µM) in experiment [1], 1.21 µg/mL (≈ 3.41 µM) in experiment [2], 1.86 µM in [3] and 0.93 µg/mL (≈ 2.62 µM) in [4].
Consider `O=C(/C=C/c1ccc(O)c(O)c1)N1CCN(c2ccccc2F)CC1`, for which the IC50 came to 1.38 µg/mL (≈ 4.03 µM) in experiment [1], 2.43 µg/mL (≈ 7.1 µM) in experiment [2], 7.78 µM in [3] and 1.43 µg/mL (≈ 4.18 µM) in [4].
For `COc1ccc(/C=C\c2cc(OC)c(OC)c(OC)c2)cc1O` [COMBRETASTATIN A4], the IC50 was determined as 0.21 µg/mL (≈ 0.664 µM) in experiment [1], 0.42 µg/mL (≈ 1.33 µM) in experiment [2] and 0.46 µg/mL (≈ 1.45 µM) in experiment [4].
Turning to `COc1cc2c(c(OC)c1OC)-c1ccc(OC)c(=O)cc1[C@@H](NC(C)=O)CC2` [COLCHICINE], the IC50 turned out to be 0.39 µg/mL (≈ 0.976 µM) in experiment [1], 0.48 µg/mL (≈ 1.2 µM) in experiment [2] and 0.58 µg/mL (≈ 1.45 µM) in experiment [4]. Besides, the figures for the Activity in [5], in [6] and in [7] were 4.6%, 11.78% and 83.62%, respectively.
Take `O=C(/C=C/c1ccc(O)c(O)c1)N1CCN(c2ccc(Cl)c(Cl)c2)CC1`: the IC50 in experiment [1] turned out to be 1.28 µg/mL (≈ 3.25 µM); in experiment [2], 1.66 µg/mL (≈ 4.22 µM); in experiment [3] it was 4.93 µM; in experiment [4], 1.74 µg/mL (≈ 4.42 µM).
For `O=C(/C=C/c1ccc(O)c(O)c1)N1CCN(C(c2ccccc2)c2ccccc2)CC1`, the IC50 was 0.32 µg/mL (≈ 0.772 µM) in experiment [1], 0.44 µg/mL (≈ 1.06 µM) in [2], 0.92 µM in experiment [3] and 0.54 µg/mL (≈ 1.3 µM) in [4]. Further, the Activity in experiment [5] is 18.33%; in [6] it was 18.18%; in experiment [8] it was “Dose-dependent effect”; in [7], 63.39%; in [9] it was 2.63%; in [10], 84.36%. Moreover, the Activity in [11] was found to be 13.01%.
On to `O=C(/C=C/c1ccc(O)c(O)c1)N1CCN(c2cccc(Cl)c2Cl)CC1`, for which the IC50 in experiment [1] was 1.12 µg/mL (≈ 2.85 µM); in experiment [2] it was 2.01 µg/mL (≈ 5.11 µM); in [3] it was 4.42 µM; in experiment [4] it was 1.68 µg/mL (≈ 4.27 µM).
In the same order, the values of `O=C(/C=C/c1ccc(O)c(O)c1)N1CCN(C(c2ccc(F)cc2)c2ccc(F)cc2)CC1` are 0.43 µg/mL (≈ 0.955 µM), 0.52 µg/mL (≈ 1.15 µM), 1.44 µM and 0.73 µg/mL (≈ 1.62 µM).

(Values after ChEMBL document CHEMBL3351725, “Design, synthesis and biological evaluation of (E)-3-(3,4-dihydroxyphenyl)acrylylpiperazine derivatives as a new class of tubulin polymerization inhibitors” (Bioorg Med Chem, 2014).)
